From ChEMBL document CHEMBL1156818, “Rational design of indoleamine 2,3-dioxygenase inhibitors” (J Med Chem, 2010)
Each block holds one molecule with its values, some of them ahead of it.

Legend:
[1] = molecular target: T1, Indoleamine 2,3-dioxygenase 1 (Homo sapiens, UniProt P14902)
[2] = Cytotoxicity against mouse P815B cells expressing mouse recombinant TDO by MTT assay; assay type: cell-based; settings: for CC50: mouse, P815B cells expressing mouse recombinant TDO, read-out: LD50 (the source's name)
Summary of the method: (§1)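 Cells (2 × 10⁵/well) incubated 8 h at 37 °C in HBSS with 80 μM L-Trp and compound titrated 0.312–80 μM or 1.56–400 μM. Supernatant was removed; the remaining cells received culture medium (Iscove, 10% FCS, amino acids) plus MTT for 3-4 h at 37 °C.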

[3] = (§2) Cytotoxicity against HEK293 cells expressing human recombinant IDO by MTT assay; assay type: cell-based; settings: human, HEK293 cells expressing human recombinant IDO; read-out: LD50 (the source's name)
Summary of the method: as §1

[4] = Cytotoxicity against mouse P815B cells expressing mouse recombinant IDO by MTT assay; assay type: cell-based; settings: read-out: LD50 (the source's name)
Summary of the method: as §1

[5] = molecular target: Indoleamine 2,3-dioxygenase 1 (Mus musculus, UniProt P28776); test: Inhibition of mouse recombinant IDO expressed in mouse P815B cells assessed as blockade of tryptophan degradation by HPLC; assay type: cell-based
[6] = molecular target: Tryptophan 2,3-dioxygenase (Mus musculus, UniProt P48776); test: Inhibition of mouse recombinant TDO expressed in mouse P815B cells assessed as blockade of tryptophan degradation by HPLC; assay type: cell-based
[7] = molecular target: T1, Indoleamine 2,3-dioxygenase 1; test: Inhibition of human recombinant IDO expressed in HEK293 cells assessed as blockade of tryptophan degradation by HPLC; assay type: cell-based
HEK293 = test: as §2; assay type: cell-based; settings: Homo sapiens, HEK293
Summary of the method: as §1

Sequence of Tryptophan 2,3-dioxygenase (P48776 whole entry): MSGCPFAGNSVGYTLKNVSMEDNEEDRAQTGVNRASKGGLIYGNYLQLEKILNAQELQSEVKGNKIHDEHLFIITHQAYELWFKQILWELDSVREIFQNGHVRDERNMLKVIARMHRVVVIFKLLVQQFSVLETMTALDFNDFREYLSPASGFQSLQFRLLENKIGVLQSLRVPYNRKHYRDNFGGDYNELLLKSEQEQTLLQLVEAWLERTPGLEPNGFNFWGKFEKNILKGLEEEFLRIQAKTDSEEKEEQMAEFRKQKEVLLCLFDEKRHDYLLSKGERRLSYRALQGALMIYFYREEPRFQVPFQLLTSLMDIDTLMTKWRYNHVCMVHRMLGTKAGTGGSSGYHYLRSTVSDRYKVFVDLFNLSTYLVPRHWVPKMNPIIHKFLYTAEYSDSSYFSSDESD
T1 sequence (P14902 whole entry): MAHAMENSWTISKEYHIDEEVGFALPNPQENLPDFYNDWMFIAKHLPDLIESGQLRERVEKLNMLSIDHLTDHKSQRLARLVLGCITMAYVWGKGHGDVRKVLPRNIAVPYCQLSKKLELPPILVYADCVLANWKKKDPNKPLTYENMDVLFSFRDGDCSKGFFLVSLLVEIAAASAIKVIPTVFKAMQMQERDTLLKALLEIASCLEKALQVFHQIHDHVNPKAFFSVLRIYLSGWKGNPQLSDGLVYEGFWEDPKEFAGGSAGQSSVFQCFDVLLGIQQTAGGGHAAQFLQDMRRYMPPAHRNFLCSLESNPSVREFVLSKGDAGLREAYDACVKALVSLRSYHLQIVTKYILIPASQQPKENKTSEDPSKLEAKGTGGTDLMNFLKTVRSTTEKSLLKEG
Sequence of Indoleamine 2,3-dioxygenase 1 (Mus musculus, UniProt P28776) (P28776 whole entry): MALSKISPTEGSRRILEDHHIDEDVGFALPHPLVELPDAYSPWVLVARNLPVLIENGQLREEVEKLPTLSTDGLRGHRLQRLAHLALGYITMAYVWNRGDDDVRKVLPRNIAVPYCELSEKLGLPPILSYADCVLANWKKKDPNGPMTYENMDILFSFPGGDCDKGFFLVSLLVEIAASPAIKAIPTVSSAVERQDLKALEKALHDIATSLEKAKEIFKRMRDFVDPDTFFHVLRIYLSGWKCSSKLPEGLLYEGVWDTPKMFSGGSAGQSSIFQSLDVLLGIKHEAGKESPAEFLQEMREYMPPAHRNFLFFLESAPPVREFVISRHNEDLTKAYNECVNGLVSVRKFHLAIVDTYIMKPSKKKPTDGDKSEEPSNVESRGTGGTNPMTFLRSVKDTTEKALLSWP

SMILES: O=C(c1ccccc1)c1cccc(O)c1
- IC50 ([1]; read-out: IC50): 500 µM

SMILES: c1ccc(-c2cnn[nH]2)cc1
- CC50 [2]: > 400 µM
- CC50 [3]: > 400 µM
- CC50 [4]: > 80 µM
- IC50 ([5]; read-out: IC50): 5 µM
- IC50 [6]: > 400 µM

SMILES: Oc1ccc(O)c2ccccc12
- CC50 [2]: 10 µM
- CC50 [3]: 40 µM
- CC50 [4]: 40 µM
- IC50 [6]: > 10 µM

SMILES: c1cc(-c2cnn[nH]2)ccn1
- CC50 [4]: 200 µM
- IC50 ([1]; read-out: IC50): 5 µM
- IC50 ([5]; p815b): Not Active

SMILES: CC(C)/N=C1/C=C(C2=C/C(=N\C(C)C)c3ccccc3C2=O)C(=O)c2ccccc21
- CC50 [2]: 100 µM
- CC50 [3]: 50 µM
- CC50 [4]: 50 µM
- IC50 [7]: 25 µM
- IC50 ([1]; read-out: IC50): 0.45 µM
- IC50 ([5]; read-out: IC50): > 50 µM
- IC50 [6]: > 50 µM

SMILES: CCC(CC)/N=C1/C=C(C2=C/C(=N\C(CC)CC)c3ccccc3C2=O)C(=O)c2ccccc21
- CC50 [2]: 100 µM
- CC50 [3]: > 400 µM
- CC50 [4]: 200 µM
- IC50 [7]: 50 µM
- IC50 ([1]; read-out: IC50): 0.52 µM
- IC50 ([5]; read-out: IC50): > 200 µM
- IC50 [6]: > 50 µM

SMILES: c1cncc(-c2c[nH]nn2)c1
- IC50 ([1]; read-out: IC50): 680 µM

SMILES: Nc1ccc(O)c2ncccc12
- CC50 [2]: 5 µM
- CC50 [4]: 2.5 µM
- IC50 ([1]; read-out: IC50): 3 µM
- IC50 ([5]; read-out: IC50): 1 µM
- IC50 [6]: 5 µM

SMILES: CC(C)(C)Nc1ccc(O)c2ccccc12
- CC50 [4]: 20 µM
- IC50 ([1]; read-out: IC50): 4 µM
- IC50 ([5]; p815b): Not Active

SMILES: Nc1ccccc1Oc1ccccc1
- IC50 ([1]; read-out: IC50): > 1000 µM

SMILES: Oc1ccc(NCc2ccccc2)c2ccccc12
- IC50 ([1]; read-out: IC50): 2.5 µM

SMILES: N[C@@H](CO)C(=O)Nc1ccc(O)c2ccccc12
- IC50 ([1]; read-out: IC50): 400 µM

SMILES: OCCOc1ccc(O)c2ccccc12
- IC50 ([1]; read-out: IC50): 12.5 µM

SMILES: SC1Nc2ccccc2S1 (centres undefined)
- LD50 ([2]; Mus musculus, P815B): > 80 µM
- LD50 (HEK293): > 80 µM
- CC50 [4]: > 80 µM
- IC50 [7]: 7 µM
- IC50 ([1]; read-out: IC50): 50 µM
- IC50 ([5]; read-out: IC50): 20 µM
- IC50 [6]: > 80 µM

SMILES: CN(C)c1ccc(O)c2ccccc12
- IC50 ([1]; read-out: IC50): 1000 µM

SMILES: Sc1nc(-c2ccccc2)cs1
- CC50 [2]: > 80 µM
- CC50 [3]: > 80 µM
- CC50 [4]: > 80 µM
- IC50 ([5]; read-out: IC50): 20 µM
- IC50 [6]: > 80 µM

SMILES: O=C1c2ccccc2-c2ccccc21
- IC50 ([1]; read-out: IC50): > 200 µM

SMILES: CCNc1ccc(O)c2ncccc12
- CC50 [4]: 20 µM
- IC50 ([1]; read-out: IC50): 40 µM
- IC50 ([5]; p815b): Not Active

SMILES: CC(C)Nc1ccc(O)c2ncccc12
- CC50 [4]: > 200 µM
- IC50 ([1]; read-out: IC50): 15 µM
- IC50 ([5]; p815b): Not Active

SMILES: CCCNc1ccc(O)c2ccccc12
- CC50 [4]: 20 µM
- IC50 ([1]; read-out: IC50): 4.5 µM
- IC50 ([5]; p815b): Not Active

SMILES: Nc1ccc(Nc2ccccc2)cc1
- IC50 ([1]; read-out: IC50): 400 µM

SMILES: CN(C)CSc1nc(-c2ccccc2)cs1
- IC50 ([1]; read-out: IC50): > 1000 µM

SMILES: CC1=C/C(=N\C(C)C)c2ccccc2C1=O
- CC50 [2]: 10 µM
- CC50 [3]: 50 µM
- CC50 [4]: 15 µM
- IC50 [7]: > 50 µM
- IC50 ([1]; read-out: IC50): 0.2 µM
- IC50 ([5]; read-out: IC50): 4 µM
- IC50 [6]: 6.3 µM

SMILES: Nc1ccc(O)c2ccccc12
- CC50 [4]: 2 µM
- IC50 ([1]; read-out: IC50): 6 µM
- IC50 ([5]; p815b): Not Active

SMILES: CCNc1ccc(O)c2ccccc12
- CC50 [2]: 50 µM
- CC50 [3]: 200 µM
- CC50 [4]: 400 µM
- IC50 [6]: > 50 µM

SMILES: CC(C)Nc1ccc(O)c2ccccc12
- CC50 [2]: 15 µM
- CC50 [3]: 100 µM
- CC50 [4]: > 80 µM
- IC50 [7]: 12.5 µM
- IC50 ([1]; read-out: IC50): 2.5 µM
- IC50 ([5]; read-out: IC50): 30 µM
- IC50 [6]: > 15 µM

SMILES: Cn1cc(C[C@H](N)C(=O)O)c2ccccc21 [(L)-1-METHYLTRYPTOPHAN]
- CC50 [2]: > 400 µM
- CC50 [3]: > 400 µM
- CC50 [4]: > 1000 µM
- IC50 [6]: > 400 µM

SMILES: Oc1ccc(Cl)cc1Cc1cc(Cl)ccc1O [DICHLOROPHEN]
- CC50 [4]: 0.2 µM
- IC50 ([5]; p815b): Not Active

SMILES: Oc1cccc2cccnc12 [OXYQUINOLINE]
- IC50 ([1]; read-out: IC50): 750 µM

Now from value to molecule:

- IC50 ([1]; read-out: IC50): 1000 µM
SMILES: Nc1nc(-c2ccccc2)cs1

- IC50 ([1]; read-out: IC50): 400 µM
SMILES: Oc1cccc2[nH]c3ccccc3c12

- IC50 [1]: Not Active
SMILES: CN1c2ccccc2SC1S (centres undefined)

- IC50 [1]: Not Active
SMILES: NC1Nc2ccccc2S1 (centres undefined)

- IC50 [1]: Not Active
SMILES: OC1Cc2ccccc2N1 (centres undefined)

- IC50 ([1]; read-out: IC50): 44 µM
SMILES: NCCNc1ccc(O)c2ccccc12

- IC50 [1]: Not Active
SMILES: SC1Nc2ccccc2N1

- IC50 [1]: Not Active
SMILES: OC1Nc2ccccc2S1 (centres undefined)

- IC50 ([1]; read-out: IC50): 50 µM
SMILES: SC1Nc2cc(Cl)ccc2S1 (centres undefined)

- IC50 ([1]; read-out: IC50): 12.5 µM
SMILES: CNc1ccc(O)c2ccccc12

- IC50 ([1]; read-out: IC50): 105 µM
SMILES: NCC(=O)Nc1ccc(O)c2ccccc12

- IC50 ([1]; read-out: IC50): 15 µM
SMILES: Oc1ccc(NC2CCCCC2)c2ccccc12

- IC50 ([1]; read-out: IC50): > 1000 µM
SMILES: OC1c2ccccc2-c2ccccc21

- IC50 ([1]; read-out: IC50): 25 µM
SMILES: CC(C)CNc1ccc(O)c2ccccc12

- IC50 ([1]; read-out: IC50): 90 µM
SMILES: C[C@@H](N)C(=O)Nc1ccc(O)c2ccccc12

- IC50 ([1]; read-out: IC50): 3.5 µM
SMILES: CCC(CC)Nc1ccc(O)c2ccccc12

- IC50 ([1]; read-out: IC50): 50 µM
SMILES: CN(C)CSC1Nc2ccccc2S1 (centres undefined)

- IC50 [1]: Not Active
SMILES: OC1Nc2ccccc2N1

- IC50 ([1]; read-out: IC50): 5.5 µM
SMILES: COc1ccc(N)c2ccccc12

- IC50 [1]: Not Active
SMILES: CSC1Nc2ccccc2S1 (centres undefined)

- IC50 ([1]; read-out: IC50): 60 µM
SMILES: C[C@H](N)C(=O)Nc1ccc(O)c2ccccc12

- IC50 [1]: Not Active
SMILES: Nc1ccc2c(c1)SC(S)N2 (centres undefined)

- IC50 ([1]; read-out: IC50): 3 µM
SMILES: CCN(CC)CCNc1ccc(O)c2ccccc12

- IC50 ([1]; read-out: IC50): 5 µM
SMILES: NCCCNc1ccc(O)c2ccccc12

- IC50 ([1]; read-out: IC50): 200 µM
SMILES: O=C(Nc1ccc(O)c2ccccc12)[C@@H]1CCCN1

- IC50 ([1]; read-out: IC50): 1000 µM
SMILES: O=C(c1ccccc1)c1ccccc1 [BENZOPHENONE]
